Screens as filed in PubChem.
Only some compounds are listed: those with a hit (about 1.5% of all), similar ones and a draw of the others.
TPT1 inhibitor – blocks Candida albicans tRNA 2'-phosphotransferase; recombinant caTPT1, FP RNA substrate dephosphorylation; inhibition, % at 5 µM; actives 0.81% (n = 300,000);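 active means inhibition above the mean of all tested compounds plus 3 SD, set per screening campaign, cut at about 24% in these data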
Rpn11 block – blocks the human proteasome subunit Rpn11. inhibition, % at 20 µM. actives 0.59% (n = 360,000). human 26S proteasome, Ub4-pepOG fluorescence polarization; 20S core pre-blocked with epoxomicin. AID 588493;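 active means inhibition at 20 µM, scaled to each plate's controls, above about 33%, limit read from the data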
HNF4A DNA FP – change in binding of human HNF4 alpha to DNA. HNF4a-FITC DNA binding, fluorescence polarization, 1 h. activity change, % at 10 µM. actives 0.3% (n = 360,000). AID 1224865; in the data active means activity change above about 30%, passing the limit was not always enough
Target sequence (P41235 whole entry, looked up): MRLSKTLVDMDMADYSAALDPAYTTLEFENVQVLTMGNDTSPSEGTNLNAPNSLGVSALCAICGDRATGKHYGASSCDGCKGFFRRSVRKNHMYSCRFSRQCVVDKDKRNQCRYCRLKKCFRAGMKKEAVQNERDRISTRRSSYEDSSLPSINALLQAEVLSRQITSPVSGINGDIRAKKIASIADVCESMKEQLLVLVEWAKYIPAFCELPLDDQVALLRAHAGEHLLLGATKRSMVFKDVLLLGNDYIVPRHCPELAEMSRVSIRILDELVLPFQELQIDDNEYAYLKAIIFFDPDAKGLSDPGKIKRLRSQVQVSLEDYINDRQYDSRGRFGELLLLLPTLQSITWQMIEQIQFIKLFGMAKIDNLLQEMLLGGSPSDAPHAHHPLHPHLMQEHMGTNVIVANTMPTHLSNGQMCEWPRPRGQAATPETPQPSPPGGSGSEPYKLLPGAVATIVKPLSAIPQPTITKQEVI
CSN deneddyl inh – inhibitors of human CSN-mediated cullin deneddylation; actives 0.38% (n = 360,000); Purified CSN, SCF-Nedd8-OG deneddylation, fluorescence polarization; inhibition, % at 12.5 µM;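 active means pattern-corrected inhibition above about 35%, with an unprinted fluorescence ratio check between 0.5 and 1.5, limit read from the data, passing the limit was not always enough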
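Detection – fluorescence polarization · System – HEK293T-derived human Csn5 enzyme · Controls – substrate-only high control, full reaction low control · Timing – 90 min, room temperature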
caTPT1 confirm – TPT1 (C. albicans) inhibition, confirmation; shares compounds with TPT1 inhibitor; recombinant caTPT1, fluorescence polarization, RNase T1 coupled; inhibition, % at 5 µM; actives 74% (n = 2,400); AID 2149;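 active means inhibition above the primary screen limit, the mean inhibition of all tested compounds plus 3 SD, cut at about 25% in these data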
RNase T1 inh – RNase T1 inhibition in TPT1 counter-screen | shares compounds with TPT1 inhibitor | RNase T1 cleavage, fluorescence polarization, 1536-well | inhibition, % at 5 µM | actives 83% (n = 2,400) | AID 2153;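 active means inhibition above the solvent-only control well mean plus 3 SD, limit set per screening run, cut at about 23% in these data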;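 further: inhibitors block cleavage so intact labeled substrate keeps polarization high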
Target sequence (P00651 whole entry, looked up): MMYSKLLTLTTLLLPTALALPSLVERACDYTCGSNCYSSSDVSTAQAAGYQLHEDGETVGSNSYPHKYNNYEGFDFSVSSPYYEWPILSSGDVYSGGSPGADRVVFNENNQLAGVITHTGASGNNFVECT
Of the large screens only hits and unclear results are named; the others gave an inactive call (follow-up assays come after a bar, where shown).

Cc1cc(Br)cn2c(Cc3ccccc3)c(-c3ccccc3)nc12	none (no result: TPT1 inhibitor)
COc1cc(C(=O)N2CCC(NC(=O)C(Cc3ccc(C)cc3)NC(C)=O)CC2)cc(OC)c1OC (centres undefined)	none
CC(=O)Oc1cccc(N2C(=O)c3cccc4c([N+](=O)[O-])ccc(c34)C2=O)c1	TPT1 inhibitor 43.5 | caTPT1 confirm 43.1 | RNase T1 inh 59.1
CCn1ncc(/C=C2/SC(=S)NC2=O)c1C	none
CCCN1CCc2c(sc(NC(=O)c3ccc(S(=O)(=O)N(C)c4ccccc4)cc3)c2C(N)=O)C1	TPT1 inhibitor 107, HNF4A DNA FP 34 | caTPT1 confirm 113 | RNase T1 inh 115
O=C(OCCN1C(=O)c2cccc3c(N4CCOCC4)ccc(c23)C1=O)c1ccc(Cl)cc1Cl	TPT1 inhibitor 59.3 | caTPT1 confirm 64.4 | RNase T1 inh 70.5
O=C(CCN1C(=O)/C(=C/c2ccc(Cl)cc2)SC1=S)Nc1cccc(C(=O)O)c1	none
CN1/C(=C\C=Nc2ccc3ccccc3c2)C(C)(C)c2ccccc21	TPT1 inhibitor 49
O=C(N/N=C/c1ccc(-c2cccc(C(F)(F)F)c2)o1)c1ccccc1Br	TPT1 inhibitor 38.8 | caTPT1 confirm 38.4 | RNase T1 inh 49.2
CC(C)N1CCc2c(sc(NC(=O)c3ccc(C(=O)c4ccccc4)cc3)c2C(N)=O)C1	TPT1 inhibitor 35 | caTPT1 confirm 31 | RNase T1 inh 48
Cc1sc(-n2c(C)cc(/C=C3\SC(=S)NC3=O)c2C)c(C#N)c1C	TPT1 inhibitor 45, HNF4A DNA FP 67 (not shown: Rpn11 block) | caTPT1 confirm 60 | RNase T1 inh 75
Cc1ccc(C2=NN(S(C)(=O)=O)C(c3cccs3)C2)cc1 (centres undefined)	none
O=C1CC(=O)N(CCc2ccc(F)cc2)C(=O)N1	TPT1 inhibitor 39.3 | caTPT1 confirm 30.8 | RNase T1 inh 40.0
COc1ccc(C=O)cc1CN1CCCN(Cc2ccccc2F)S1(=O)=O	none
O=c1[nH]nc(Sc2ccccc2)c(=S)[nH]1	none (no result: TPT1 inhibitor)
Cc1cccc(N=C2NC(=O)/C(=C/c3cccnc3)S2)c1	none
O=C(CN1C(=O)S/C(=C\c2cc(Cl)c(O)c(Cl)c2)C1=O)Nc1ccccc1	TPT1 inhibitor 95.6, HNF4A DNA FP 37.8 (not shown: Rpn11 block) | caTPT1 confirm 99.7 | RNase T1 inh 108.3
CCc1nc(SCc2ccccc2C)n[nH]1	none (no result: TPT1 inhibitor)
C=CCN1C(=O)C2(NC(=O)c3ccccc3N2)c2ccccc21 (centres undefined)	HNF4A DNA FP 81.3
O=C1C=C(c2cccc(CO)c2)C[C@@H](c2ccc(Cl)cc2)C1	none (no result: TPT1 inhibitor)
O=C(CSc1nnc(-c2ccco2)o1)c1ccccc1	none
O=C(NC1CCSC1=O)c1cccc(Cl)c1 (centres undefined)	TPT1 inhibitor 31 | caTPT1 confirm inactive | RNase T1 inh inactive
CCn1c(C)cc(/C=C2/SC(=S)NC2=O)c1C	TPT1 inhibitor 98 | caTPT1 confirm 105 | RNase T1 inh 119
NC(=O)c1c(NC(=O)c2cccc(N3C(=O)CCC3=O)c2)sc2c1CCCCC2	none
CC(C)(C)C(=O)Nc1sc2c(c1C#N)CCN(Cc1ccccc1)C2	TPT1 inhibitor 39 | caTPT1 confirm 62 | RNase T1 inh 67
O=C(c1ccc(-c2ccc([N+](=O)[O-])cc2)o1)N1CCCC(C(F)(F)F)C1 (centres undefined)	TPT1 inhibitor 24.8 | caTPT1 confirm inactive | RNase T1 inh inactive
CC(C)C(NC(=O)c1c(F)cccc1F)C(=O)OCN1C(=O)c2ccccc2C1=O (centres undefined)	none (no result: TPT1 inhibitor)
COc1ccc(C(=O)/C=C/c2cn(CC(O)CN3CCN(C)CC3)c3ccccc23)cc1OC (centres undefined)	TPT1 inhibitor 50.1, HNF4A DNA FP 47.7, CSN deneddyl inh 55.3 (not shown: Rpn11 block) | caTPT1 confirm 60.9 | RNase T1 inh 71.7
CC(C)(C)OC(=O)C[C@@H]1C/C=C\C[C@@H](CC(=O)N[C@H](CO)Cc2ccccc2)C(=O)N2CCC[C@H]2COC1=O	none (no result: TPT1 inhibitor)
O=C(OCCN1C(=O)c2cccc3c(N4CCOCC4)ccc(c23)C1=O)c1cccc(Cl)c1	TPT1 inhibitor 49.0 (no result: Rpn11 block, HNF4A DNA FP, CSN deneddyl inh) | caTPT1 confirm 62.0 | RNase T1 inh 69.8
Cc1ccccc1NC(=O)Cn1nnc(C(=O)NCc2ccco2)c1N	none
CSc1nnc(C)c(/C=C/Nc2ccc(F)cc2)n1	TPT1 inhibitor 115.7 | caTPT1 confirm 101.3 | RNase T1 inh 105.5
CC1=Nc2ccccc2/C1=C\c1nc(-c2ccc(C(F)(F)F)cc2)oc1O	TPT1 inhibitor 156.4 | caTPT1 confirm 151.7 | RNase T1 inh 141.8
CC1CCc2nc3ccc(S(=O)(=O)N4CCC(C(=O)NC(C)c5ccccc5)CC4)cc3c(C(=O)O)c2C1 (centres undefined)	none
CCOC(=O)c1sc2cc([N+](=O)[O-])cc(SCC(C)C)c2c1N	TPT1 inhibitor 31.7 (not shown: Rpn11 block) | caTPT1 confirm 35.4 | RNase T1 inh 46.4
COc1ccc(N2CCN(C(=O)c3ccccc3N(C)S(=O)(=O)c3ccc(C)cc3)CC2)cc1	none (no result: TPT1 inhibitor)
CC(=O)N1N=C2c3ccccc3CCC2C1c1ccc(F)cc1 (centres undefined)	none
COc1cccc(C(=O)O[C@@H]2[C@H](Cc3ccccc3)NS(=O)(=O)[C@H]3C[C@@H]4C=C[C@]23O4)c1	none (no result: TPT1 inhibitor)
COc1ccc(CCN2Cc3c(N)cccc3C2=O)cc1OC	none
Cc1ccc(N2C(=O)C3C(C(=O)c4ccccc4)=NN(c4ccccc4)C3C2=O)cc1 (centres undefined)	TPT1 inhibitor 29.1 | caTPT1 confirm 37.0 | RNase T1 inh 50.9
O=[N+]([O-])c1cc(-c2ccccc2)cc([N+](=O)[O-])c1O	none (no result: TPT1 inhibitor)
CCc1ccc(/C=C/C(=O)c2cc(Br)ccc(=O)c2O)cc1	TPT1 inhibitor 25.0 | caTPT1 confirm 25.4 | RNase T1 inh 32.8
CCN(CC)c1ccc2cc(S(=O)(=O)c3ccc(Cl)cc3)c(=O)oc2c1	TPT1 inhibitor 86 | caTPT1 confirm 98 | RNase T1 inh 104
CCOc1ccc(C(=O)Nc2ccc(N3CCN(C)CC3)cc2)cc1Br	none
C#CCSc1nc2[nH]ncc2c(=O)[nH]1	TPT1 inhibitor 33 | caTPT1 confirm inactive | RNase T1 inh inactive
CC1(C(=O)Nc2cccc(OC(F)(F)F)c2)Cc2c(-c3ccc(C(N)=O)cc3)ccnc2O1 (centres undefined)	none (no result: TPT1 inhibitor)
CN1c2ccccc2C(C)(C)C12C=Cc1cc(O)ccc1O2 (centres undefined)	Rpn11 block 82, HNF4A DNA FP 35
Cc1cc(/C=C2/C(=N)N3C(c4ccccc4)=CSC3=NC2=O)c(C)n1-c1ccccc1	TPT1 inhibitor 24 | caTPT1 confirm inactive | RNase T1 inh 27
Cc1cccc(C)c1Nc1c(-c2ccc(N3CCOCC3)cc2)nc2ncccn12	TPT1 inhibitor 29.5 | caTPT1 confirm 34.0 | RNase T1 inh 40.7
